WT yeast gro inh = growth inhibition of WT yeast, mitochondrial fusion screen. mitochondrial fusion phenotypic screen, WT strain. inhibition, % at 10 µM. 190,000 tested, 2.1% active. AID 1362; in the data active = inhibition above about 58%; tested in S. cerevisiae
Mot1-301 SUMO = SUMOylation pathway inhibition by Mot1-301 growth rescue; S. cerevisiae Mot1-301 growth rescue, ATP luminescence, 38.5C; percent above DMSO median, 100 means doubled; growth rescue, % at 18.8 µM; 320,000 tested, 1% active;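 active = every valid replicate shows activation above 250% relative to neutral control wells; inactive = the rest, any valid replicate at or below 250%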;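 also: OY570 slx delta 5 strain wells were the positive control but not used for scaling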
Beta cell apopt = beta cell apoptosis inhibition. INS-1E cytokine-induced death, ATP luminescence, 48 h; percent of positive-control rescue, neutral wells zero. 300,000 tested, 0.8% active. AID 435005. protection from apoptosis, % (concentration not given with the values);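 active = Every replicate reaches about 75%, or at least half do and their mean reaches it too, limit read from the data; inconclusive = At least half of replicates reach the limit but their mean does not; inactive = Under half of replicates reach the limit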;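 also: 0% = cytokine-treated negative control wells and 100% = positive control rescue; higher means more ATP so stronger rescue from cytokine killing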
T cruzi inh = T. cruzi replication inhibition; T. cruzi beta-gal in NIH3T3, luminescence, 90 h; inhibition, % (test concentration not listed); 300,000 tested, 1.4% active; AID 1885;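 active = mean inhibition across valid replicates above about 55%, limit read from the data; inconclusive = mean below that limit but half or more replicates reach it; inactive = mean below it, under half of replicates reach it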;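 also: signal also drops with host cell toxicity which is not excluded here; 0% = plate median of DMSO wells and 100% = zero luminescence signal; higher percent means less beta-gal luminescence so fewer parasites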
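System: mouse NIH/3T3 fibroblasts infected with β-gal-expressing T. cruzi Tulahuen C4 / Input: NIH/3T3 cells, 5,000 per well / Buffer or medium: Low-serum DMEM with 2% FBS / Probe or stimulus: 5000 reporter trypomastigotes per well / Schedule: ≥90 h infection period, 3 h prior cell attachment / Measured by: GalScreen luminescence, 60 min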
Efflux pump mplx = antifungal efflux pump inhibition, Nile Red retention; 330,000 tested, 0.44% active; S. cerevisiae Candida pump triplex; inhibition, % at 10 µM;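 active = plate passing quality check with inhibition over a set limit, or well fluorescence over plate mean plus 4 SD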;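 also: Nile Red retained in pooled yeast measured as flow cytometry median fluorescence; 0% = buffer negative control and 100% = Enniatin B positive control; higher means more Nile Red kept so more efflux inhibition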
CSC inhib = cancer stem cell inhibition. cancer stem cell-like cells viability, luminescence. 300,000 tested, 1.1% active. AID 2717. inhibition, % at 7.5 µM; in the data active = inhibition above about 75%; inconclusive = no clear call, values can overlap the other calls; tested in HMLE shEcad cells
Numbers without * were called inactive; ? = inconclusive; nt = no result given; + = active, no number. A selection: hits, their analogues and other compounds. The true share with any hit is near 4.8%.

SMILES	WT yeast gro inh	Mot1-301 SUMO	Beta cell apopt	T cruzi inh	Efflux pump mplx	CSC inhib
O=C(O)c1cn(-c2ccc(F)cc2)c(=O)c2ccccc12	-16	123	-9	-20	0	-6
Cc1sc2nc(CN3CCCC3)nc(Cl)c2c1C	10	-12	-11	-11	0	2
Cc1cc([N+](=O)[O-])ccc1NC(=O)CSc1nncn1-c1ccccn1	nt	737*	-4	-7	0	-12
Cc1c(Cc2ccccc2)sc(/N=C/c2c(O)ccc3ccccc23)c1C(N)=O	48	46	-3	-12	0	98*
O=C(Nc1ccc(S(=O)(=O)N2CCCC2)cc1)c1ccc([N+](=O)[O-])cc1	nt	72	1	13	0	-5
COc1cc(C2CC(=O)c3cnc(N4CCN(Cc5ccccc5)CC4)nc3C2)cc(OC)c1OC (stereo unspecified)	2	4	15	0	0	53
O=C(Cc1cc(=O)[nH]c(=O)[nH]1)NCc1ccccc1	0	-5	nt	-9	0	-10
CCOC(=O)c1cnc(-n2nc(C)cc2C)nc1NC1CCCCC1	82*	-18	nt	76*	0	51
COc1ccc(C(=O)NC(=S)NNC(=O)c2cccc(C)c2)cc1	nt	-21	-4	-1	0	24
O=C(Nc1nnc(-c2cccs2)s1)C1CC1	-7	16	-2	2	0	-6
C=CCN1C(=NC(=O)COc2ccc(Cl)cc2)SC2CS(=O)(=O)CC21 (stereo unspecified)	nt	-3	-2	-5	0	-1
O=C(CCNS(=O)(=O)c1ccc(Br)s1)Nc1ccc(Cl)cc1	18	-2	-4	58*	0	3
CCC12C(=O)C(CC)(C(c3ccccc3)=C1c1ccccc1)[C@@H]1C(=O)N(c3ccc(C)cc3)C(=O)C12 (stereo partly specified)	16	-1	13	57*	0	22
COc1cc(NC(=O)c2ccc([N+](=O)[O-])o2)ccc1NC(=O)c1cccs1	95*	-40	78*	86*	0	50
CCOC(=O)C1=C(C)N=c2s/c(=C\c3ccc(C(=O)O)cc3)c(=O)n2C1c1ccc(F)cc1 (stereo unspecified)	nt	468	16	1	0	53
NC(=S)Nc1cccc2[nH]ccc12	-8	-9	-3	64*	0	-8
CCOc1ccc(C(=O)CCC(=O)N2CCN(c3ccc(O)cc3)CC2)cc1	nt	72	10	nt	0	81*
CCc1cc(C(=O)N(CC)CC(=O)Nc2ccc(OC)cc2)sc1C	nt	-23	-2	nt	0	nt
O=S(=O)(NCCC(c1ccc(F)cc1)c1ccco1)c1ccccc1 (stereo unspecified)	60*	-3	1	-14	0	0
O=[N+]([O-])c1ccc2nc(-c3ccc(Cl)cc3)[nH]c2c1	63*	25	28	-2	0	22
CC(C)(C)c1cc(C(=O)NNc2cccc(Cl)c2)n(Cc2ccccc2)n1	nt	23	23	50	0	128*
CCOc1c(Cl)cc(CNc2ccc(S(N)(=O)=O)cc2)cc1OC	8	nt	4	-21	0	5
Fc1ccccc1NC(=S)Nn1cnnc1	nt	218	-10	0	0	-12
Cc1ccc(C(=O)NN2C(=O)C3C4c5ccccc5C(c5ccccc54)C3C2=O)cc1 (stereo unspecified)	5	17	1	-18	0	15
COC(=O)c1ccc2c(c1)C(C)(C)C(/C=C/c1ccccc1O)=[N+]2C	7	-3	1	74*	0	78*
SMILES	WT yeast gro inh	Mot1-301 SUMO	Beta cell apopt	T cruzi inh	Efflux pump mplx	CSC inhib
O=C(Nc1ccc(NC(=O)C2CCCCC2)nc1)c1cccs1	-1	0	-6	1	0	12
Cc1ccc(NC(=O)c2ccccc2NS(=O)(=O)c2ccc(Cl)s2)cc1	82*	-6	77*	-38	0	51
CCc1ccc2oc(-c3ccc(OC)cc3)cc(=Nc3cccc(C(=O)O)c3)c2c1	56	-18	0	10	0	6
C=CS(=O)(=O)c1sc(Cl)c(N2CCOCC2)c1[N+](=O)[O-]	-14	nt	nt	55*	nt	nt
CCN(CC(=O)Nc1ccc(OC)cc1)C(=O)Cc1coc2cc(C)c(C)cc12	nt	7	-6	nt	0	nt
CCCN(CCC)S(=O)(=O)c1ccc(C(=O)Nc2nnc(-c3cc(OC)cc(OC)c3)o2)cc1	0	6	nt	58*	0	57
COc1ccc(CN2CCN(Cc3cccc4nonc34)CC2CCO)c(C)c1C (stereo unspecified)	7	-13	-1	66*	0	1
COc1cc(C)c(C(C)C)cc1S(=O)(=O)NCCCn1ccnc1	9	204	0	5	0	nt
O=C(Nc1nc(-c2cccs2)c(-c2cccs2)s1)C1CCCC1	72*	nt	nt	1	nt	nt
CC(=O)c1cccc(N=c2scc(-c3ccc(S(=O)(=O)N4CCOCC4)cc3)n2CCO)c1	-3	11	75*	-42	0	14
COc1cc(/C=C/C(O)=C/C(=O)/C=C/c2ccc(O)cc2)ccc1O	nt	5	2	nt	1	25
CCC(=O)N1CCc2cc(Br)cc(S(=O)(=O)NCc3ccccc3OC)c21	nt	5	6	6	0	17
CCCCC(=O)NC(c1ccc(C(C)C)cc1)c1ccc2cccnc2c1O (stereo unspecified)	nt	-9	nt	44	0	nt
Cc1cc([N+](=O)[O-])ccc1NC(=O)CSc1nnc(C)n1C	nt	94	-6	8	0	-4
O=c1[nH]c(CN2CCN(c3ccccc3O)CC2)nc2ccccc12	17	78	-4	7	0	-9
O=C(NC(=S)N1CCN(c2ccc(F)cc2)CC1)C12CC3CC(CC(C3)C1)C2	19	2	0	31	0	7
CN1CCN(C2Cc3ccc(F)cc3Sc3cc(F)c(Cl)cc32)CC1 (stereo unspecified)	nt	-69	nt	51	0	101*
Cc1onc(-c2ccccc2Cl)c1C(=O)Nc1nnc(-c2ccc(Cl)cc2Cl)s1	63*	-10	4	-9	0	38
COc1cc(OC)nc(Oc2ccccc2C(=O)Oc2ccc(C)cc2)n1	63	-10	1	0	0	10
O=C(Nc1ccccc1Cc1ccccc1)c1ccccc1NS(=O)(=O)c1ccc(Cl)s1	76*	3	47	-3	0	+
Nc1ccc2c(c1)Oc1ccccc1C=C2	-15	67	-13	-4	0	110*
CC(=O)c1cc(C(=O)NC2CCCc3c2cnn3-c2cc(C)cc(C)c2)[nH]n1 (stereo unspecified)	nt	1	-3	19	0	-5
CC(=O)OCCNc1cc(SC(C)C)c2nonc2c1[N+](=O)[O-]	11	nt	-1	nt	0	1
CN1CCC2(CC1)Nc1nc(SCc3ccc(Cl)cc3)nn1C1=C2CN(C)CC1	66*	-5	-7	15	0	4
C=CCn1c(SCc2ccccc2Cl)nnc1-c1sc2nc(C)cc(C)c2c1N	nt	106	2	63*	0	16
Cc1cccc(OCCCSc2nc3ccc(C)cc3[nH]2)c1	82*	94	-4	3	0	nt
